How the values were obtained:
BXPC-3 [1] = experiment: Antiproliferative activity against human BxPC3 cells after 72 hrs by MTT assay; type: functional, cell-based; conditions: BXPC-3, 72 h
In short: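 Cells grown in DMEM with 10% FBS and 1% penicillin-streptomycin at 37 °C, 5% CO2. Seeded at 4,000 to 5,000 cells/well, cultured one day, then exposed to compounds for 72 h at 1.25 to 40 μmol/L, five replicates per concentration. MTT absorbance read at 570 nm. IC50 from five-point dose-response curves; mean of at least three separate experiments.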

ASPC1 [2] = experiment: Induction of apoptosis in human Aspc-1 cells assessed as viable cells at 5 uM after 72 hrs by Annexin V-FITC/propidium iodide staining-based flow cytometry (reference value: 100%); type: functional; conditions: ASPC1, 72 h, read-out: Activity
In short: (§1)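 AsPC-1 cells (3 to 5×10^5 per well) were treated with DMSO solvent control or compound for 72 h in medium with 5% FBS. Cells were then stained with Annexin V-FITC and propidium iodide and analysed by flow cytometry. One representative experiment shown.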

ASPC1 [3] = experiment: Cell cycle arrest in human Aspc-1 cells assessed as accumulation at G0/G1 phase at 2.5 uM after 72 hrs by propidium iodide staining-based flow cytometry (reference value: 39.41%); type: functional
[4] = target: Epidermal growth factor receptor (Homo sapiens) (UniProt P00533); experiment: Inhibition of recombinant GST-tagged human EGFR cytoplasmic domain (668 to 1210 residues) expressed in baculovirus expression system at 100 nM relative to control
In short: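 Part of a small kinase-panel profile run by an outsourced biochemical profiling service. The test compound was given at a single concentration of 100 nM, and activity was reported as percent inhibition rate.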

ASPC1 [5] = experiment: Cell cycle arrest in human Aspc-1 cells assessed as accumulation at S phase at 2.5 uM after 72 hrs by propidium iodide staining-based flow cytometry (reference value: 59.70%); type: functional
ASPC1 [6] = experiment: Induction of apoptosis in human Aspc-1 cells assessed as necrotic cells at 2.5 uM after 72 hrs by Annexin V-FITC/propidium iodide staining-based flow cytometry (reference value: 0%); type: functional; in short: as §1
BXPC-3 [7] = experiment: Antiproliferative activity against human BxPC3 cells assessed as cell viability at 4 uM after 24 hrs by MTT assay (reference value: 100%); type: functional; conditions: BXPC-3, 24 h, read-out: Activity
ASPC1 [8] = experiment: Induction of apoptosis in human Aspc-1 cells assessed as late apoptotic cells at 5 uM after 72 hrs by Annexin V-FITC/propidium iodide staining-based flow cytometry (reference value: 0%); type: functional; in short: as §1
ASPC1 [9] = experiment: Antiproliferative activity against human Aspc-1 cells assessed as cell viability at 4 uM after 24 hrs by MTT assay (reference value: 100%); type: functional; conditions: ASPC1, 24 h, read-out: Activity

Chain of Epidermal growth factor receptor (Homo sapiens) (P00533 whole entry, the tested form may be a part): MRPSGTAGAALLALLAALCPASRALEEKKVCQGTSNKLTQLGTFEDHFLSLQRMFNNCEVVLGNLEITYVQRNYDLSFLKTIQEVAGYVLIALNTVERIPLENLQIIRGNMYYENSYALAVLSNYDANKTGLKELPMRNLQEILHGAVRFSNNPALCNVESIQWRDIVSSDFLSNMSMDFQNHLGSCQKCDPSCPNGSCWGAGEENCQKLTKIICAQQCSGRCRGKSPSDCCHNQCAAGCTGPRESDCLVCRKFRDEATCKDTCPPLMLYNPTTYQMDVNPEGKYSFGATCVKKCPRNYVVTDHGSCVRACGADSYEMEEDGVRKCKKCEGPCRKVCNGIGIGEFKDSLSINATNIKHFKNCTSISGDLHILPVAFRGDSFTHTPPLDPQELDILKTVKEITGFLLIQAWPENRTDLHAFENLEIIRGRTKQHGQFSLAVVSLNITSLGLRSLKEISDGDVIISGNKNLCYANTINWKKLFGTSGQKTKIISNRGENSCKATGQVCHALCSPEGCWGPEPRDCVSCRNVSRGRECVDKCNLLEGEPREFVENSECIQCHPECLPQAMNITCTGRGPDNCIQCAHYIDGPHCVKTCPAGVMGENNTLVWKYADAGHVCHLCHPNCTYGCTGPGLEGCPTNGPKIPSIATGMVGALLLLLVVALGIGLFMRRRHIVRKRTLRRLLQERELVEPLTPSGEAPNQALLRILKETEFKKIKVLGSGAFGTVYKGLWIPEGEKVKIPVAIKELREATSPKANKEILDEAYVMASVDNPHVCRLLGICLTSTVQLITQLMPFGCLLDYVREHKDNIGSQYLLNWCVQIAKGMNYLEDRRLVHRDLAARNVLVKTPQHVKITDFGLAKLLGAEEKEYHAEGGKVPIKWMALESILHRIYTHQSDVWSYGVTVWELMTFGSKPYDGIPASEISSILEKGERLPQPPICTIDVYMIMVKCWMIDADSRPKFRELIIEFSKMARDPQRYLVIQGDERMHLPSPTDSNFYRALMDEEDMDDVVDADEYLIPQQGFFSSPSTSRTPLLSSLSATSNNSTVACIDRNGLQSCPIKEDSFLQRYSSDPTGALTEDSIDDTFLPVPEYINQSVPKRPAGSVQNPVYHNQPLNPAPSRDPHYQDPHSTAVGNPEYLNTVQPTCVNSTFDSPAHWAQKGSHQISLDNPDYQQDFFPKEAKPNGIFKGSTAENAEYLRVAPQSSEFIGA

Q: What does the source list for CCOP(=O)(CCCOc1ccc(Nc2ncc([N+](=O)[O-])c(Nc3ccccc3C(=O)NC)n2)cc1)N1CCOCC1 (centres undefined)?
A: IC50 (BXPC-3 [1]): 570 nM; viability at 5 µM (ASPC1 [2]): 40.1%; Activity (ASPC1 [3]): 38.18%; inhibition [4]: 22%; Activity (ASPC1 [5]): 28%; Activity (ASPC1 [6]): 2.9%; viability at 4 µM (BXPC-3 [7]): 88.5%; Activity (ASPC1 [8]): 40.3%; viability at 4 µM (ASPC1 [9]): 68%

Reference: ChEMBL document CHEMBL4177662, “Phosphamide-containing diphenylpyrimidine analogues (PA-DPPYs) as potent focal adhesion kinase (FAK) inhibitors with enhanced activity against pancreatic cancer cell lines” (Bioorg Med Chem, 2017)
